Test results reported in ChEMBL document CHEMBL1649574, “Prevalence and characterization of heterogeneous vancomycin-intermediate Staphylococcus aureus isolates from 14 cities in China” (2009).
≈ marks a conversion by molar mass, not a printed value.

Assays:
Type in all cases: functional
Staphylococcus aureus [1] = assay: Antimicrobial activity against heterogeneous vancomycin-intermediate Staphylococcus aureus by agar dilution method
In short: (§1)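 Agar-dilution MICs were measured on a subset of 200 blood MRSA isolates from China. Agents: oxacillin, rifampin, gentamicin, levofloxacin, erythromycin, vancomycin, teicoplanin, tigecycline, ceftobiprole and linezolid. Phenotype came from the PAP-AUC ratio of each isolate to S. aureus Mu3 (VSSA <0.9; hVISA 0.9 to 1.3; VISA ≥1.3), read on BHI agar with 0 to 8.0 mg/liter vancomycin after 48 h at 35°C.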

Staphylococcus aureus [2] = assay: Antimicrobial activity against heterogeneous vancomycin-intermediate Staphylococcus aureus assessed as resistant isolates by agar dilution method
Staphylococcus aureus [3] = assay: Antimicrobial activity against heterogeneous vancomycin-intermediate Staphylococcus aureus assessed as intermediate isolates by agar dilution method
In short: (§2)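 MICs by agar dilution for all 200 MRSA blood isolates (oxacillin, rifampin, gentamicin, levofloxacin, erythromycin, vancomycin, teicoplanin, tigecycline, ceftobiprole, linezolid). Isolates were grouped by PAP-AUC ratio against S. aureus Mu3: below 0.9 VSSA, 0.9 to 1.3 hVISA, 1.3 or more VISA.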

Staphylococcus aureus [4] = assay: Antimicrobial activity against heterogeneous vancomycin-intermediate Staphylococcus aureus assessed as susceptible isolates by agar dilution method; in short: as §2
Staphylococcus aureus [5] = assay: Antimicrobial activity against heterogeneous vancomycin-intermediate Staphylococcus aureus assessed as growth inhibition at 0.25 times MIC; parameters: scale not given: the % may be the effect or the level left
Staphylococcus aureus [6] = assay: Antimicrobial activity against heterogeneous vancomycin-intermediate Staphylococcus aureus assessed as growth inhibition at 0.125 times MIC; parameters: scale not given: the % may be the effect or the level left
Staphylococcus aureus [7] = assay: Antimicrobial activity against vancomycin-susceptible Staphylococcus aureus by agar dilution method; in short: as §1
Staphylococcus aureus [8] = assay: Antimicrobial activity against heterogeneous vancomycin-susceptible Staphylococcus aureus assessed as resistant isolates by agar dilution method
Staphylococcus aureus [9] = assay: Antimicrobial activity against heterogeneous vancomycin-susceptible Staphylococcus aureus assessed as intermediate isolates by agar dilution method
Staphylococcus aureus [10] = assay: Antimicrobial activity against heterogeneous vancomycin-susceptible Staphylococcus aureus assessed as susceptible isolates by agar dilution method; in short: as §2
Staphylococcus aureus [11] = assay: Antimicrobial activity against heterogeneous vancomycin-intermediate Staphylococcus aureus assessed as growth inhibition at 0.5 times MIC; parameters: scale not given: the % may be the effect or the level left
Staphylococcus aureus [12] = assay: Antimicrobial activity against heterogeneous vancomycin-intermediate Staphylococcus aureus assessed as growth inhibition at MIC; parameters: scale not given: the % may be the effect or the level left
Staphylococcus aureus [13] = assay: Antimicrobial activity against heterogeneous vancomycin-intermediate Staphylococcus aureus assessed as growth inhibition at 2 times MIC; parameters: scale not given: the % may be the effect or the level left
Staphylococcus aureus [14] = assay: Antimicrobial activity against heterogeneous vancomycin-intermediate Staphylococcus aureus assessed as growth inhibition at 4 times MIC; parameters: scale not given: the % may be the effect or the level left
Staphylococcus aureus [15] = assay: Antimicrobial activity against heterogeneous vancomycin-intermediate Staphylococcus aureus assessed as growth inhibition at 16 times MIC; parameters: scale not given: the % may be the effect or the level left
Staphylococcus aureus [16] = assay: Antimicrobial activity against vancomycin-susceptible Staphylococcus aureus assessed as growth inhibition at 0.125 times MIC; parameters: scale not given: the % may be the effect or the level left
Staphylococcus aureus [17] = assay: Antimicrobial activity against vancomycin-susceptible Staphylococcus aureus assessed as growth inhibition at 0.25 times MIC; parameters: scale not given: the % may be the effect or the level left
Staphylococcus aureus [18] = assay: Antimicrobial activity against vancomycin-susceptible Staphylococcus aureus assessed as growth inhibition at 0.5 times MIC; parameters: scale not given: the % may be the effect or the level left
Staphylococcus aureus [19] = assay: Antimicrobial activity against vancomycin-susceptible Staphylococcus aureus assessed as growth inhibition at MIC; parameters: scale not given: the % may be the effect or the level left
Staphylococcus aureus [20] = assay: Antimicrobial activity against vancomycin-susceptible Staphylococcus aureus assessed as growth inhibition at 2 times MIC; parameters: scale not given: the % may be the effect or the level left
Staphylococcus aureus [21] = assay: Antimicrobial activity against vancomycin-susceptible Staphylococcus aureus assessed as growth inhibition at 4 times MIC; parameters: scale not given: the % may be the effect or the level left
Staphylococcus aureus [22] = assay: Antimicrobial activity against vancomycin-susceptible Staphylococcus aureus assessed as growth inhibition at 16 times MIC; parameters: scale not given: the % may be the effect or the level left

CN[C@H](CC(C)C)C(=O)N[C@H]1C(=O)N[C@@H](CC(N)=O)C(=O)N[C@H]2C(=O)N[C@H]3C(=O)N[C@H](C(=O)N[C@H](C(=O)O)c4cc(O)cc(O)c4-c4cc3ccc4O)[C@H](O)c3ccc(c(Cl)c3)Oc3cc2cc(c3O[C@@H]2O[C@H](CO)[C@@H](O)[C@H](O)[C@H]2O[C@H]2C[C@](C)(N)[C@H](O)[C@H](C)O2)Oc2ccc(cc2Cl)[C@H]1O [VANCOMYCIN]
MIC50 (Staphylococcus aureus [1]): 1 µg/mL (≈ 0.69 µM)
MIC90 (Staphylococcus aureus [1]): 2 µg/mL (≈ 1.38 µM)
Activity (Staphylococcus aureus [2]): 0%
Activity (Staphylococcus aureus [3]): 3.7%
Activity (Staphylococcus aureus [4]): 96.3%
Activity (Staphylococcus aureus [5]): 0%
Activity (Staphylococcus aureus [6]): 0%
MIC50 (Staphylococcus aureus [7]): 1 µg/mL (≈ 0.69 µM)
MIC90 (Staphylococcus aureus [7]): 1 µg/mL (≈ 0.69 µM)
Activity (Staphylococcus aureus [8]): 0%
Activity (Staphylococcus aureus [9]): 0%
Activity (Staphylococcus aureus [10]): 100%
Activity (Staphylococcus aureus [11]): 3.7%
Activity (Staphylococcus aureus [12]): 85.2%
Activity (Staphylococcus aureus [13]): 96.3%
Activity (Staphylococcus aureus [14]): 100%
Activity (Staphylococcus aureus [15]): 100%
Activity (Staphylococcus aureus [16]): 0%
Activity (Staphylococcus aureus [17]): 0%
Activity (Staphylococcus aureus [18]): 35.8%
Activity (Staphylococcus aureus [19]): 99.4%
Activity (Staphylococcus aureus [20]): 100%
Activity (Staphylococcus aureus [21]): 100%
Activity (Staphylococcus aureus [22]): 100%
